Results from ChEMBL document CHEMBL4689842, “EUbOPEN Chemogenomics Library wave 1” (2021).

System: HEK-293T
Assay: Multiplex assay against HEK293T;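 for Population Tubulin-Different-Phenotype (%): share of the cells with healthy nuclei that show this phenotype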
Format: toxicity, cell-based
Details: human
Procedure, shortened: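 Four dyes were applied at seeding to live cells: Hoechst33342, BioTracker Green Microtubule Cytoskeleton Dye, MitoTracker Red and Annexin V Alexa Fluor 680. Imaging after compound addition used a CQ1 microscope at 37°C and 5% CO2. CellPathfinder machine-learning gating then sorted cells into Hoechst high-intensity objects or normal cells, normal cells into healthy, pyknosed or fragmented nuclei, and pyknosed cells into mitotic or apoptotic, with tubulin, mitochondrial-mass and membrane-permeability phenotypes given as per cents of healthy-nucleus cells.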

[1] = 12 h, 1 µM, compound concentration 1 uM, replicate 1
[2] = 12 h, 1 µM, compound concentration 1 uM, replicate 2
[3] = 12 h, 10 µM, compound concentration 10 uM, replicate 1
[4] = 12 h, 10 µM, compound concentration 10 uM, replicate 2
[5] = 24 h, 1 µM, compound concentration 1 uM, replicate 1
[6] = 24 h, 1 µM, compound concentration 1 uM, replicate 2
[7] = 24 h, 10 µM, compound concentration 10 uM, replicate 1
[8] = 24 h, 10 µM, compound concentration 10 uM, replicate 2
[9] = 48 h, 1 µM, compound concentration 1 uM, replicate 1
[10] = 48 h, 1 µM, compound concentration 1 uM, replicate 2
[11] = 48 h, 10 µM, compound concentration 10 uM, replicate 1
[12] = 48 h, 10 µM, compound concentration 10 uM, replicate 2

Cc1ccc(S(=O)(=O)NC2c3ccccc3Oc3ccccc32)cc1
Population Apoptotic (%) [1]: 46% | Population Fragmented Nuclei (%) [1]: 11% | Population Healthy Nuclei (%) [1]: 44% | Population Hoechst High Intensity Objects (%) [1]: 11% | Population Membrane Permeable-Phenotype (%) [1]: 2% | Population Mitochondria Different-Phenotype (%) [1]: 64% | Population Mitotic Cells (%) [1]: 53% | Population Normal (%) [1]: 88% | Population Pyknosed Nuclei (%) [1]: 44% | Population Tubulin-Different-Phenotype (%) [1]: 27% | Total Cell Count [1]: 362 | Population Apoptotic (%) [2]: 21% | Population Fragmented Nuclei (%) [2]: 5% | Population Healthy Nuclei (%) [2]: 49% | Population Hoechst High Intensity Objects (%) [2]: 2% | Population Membrane Permeable-Phenotype (%) [2]: 17% | Population Mitochondria Different-Phenotype (%) [2]: 9% | Population Mitotic Cells (%) [2]: 78% | Population Normal (%) [2]: 97% | Population Pyknosed Nuclei (%) [2]: 45% | Population Tubulin-Different-Phenotype (%) [2]: 22% | Total Cell Count [2]: 179 | Population Apoptotic (%) [3]: 59% | Population Fragmented Nuclei (%) [3]: 32% | Population Healthy Nuclei (%) [3]: 37% | Population Hoechst High Intensity Objects (%) [3]: 11% | Population Membrane Permeable-Phenotype (%) [3]: 3% | Population Mitochondria Different-Phenotype (%) [3]: 86% | Population Mitotic Cells (%) [3]: 40% | Population Normal (%) [3]: 88% | Population Pyknosed Nuclei (%) [3]: 30% | Population Tubulin-Different-Phenotype (%) [3]: 74% | Total Cell Count [3]: 398 | Population Apoptotic (%) [4]: 16% | Population Fragmented Nuclei (%) [4]: 33% | Population Healthy Nuclei (%) [4]: 34% | Population Hoechst High Intensity Objects (%) [4]: 5% | Population Membrane Permeable-Phenotype (%) [4]: 12% | Population Mitochondria Different-Phenotype (%) [4]: 33% | Population Mitotic Cells (%) [4]: 83% | Population Normal (%) [4]: 94% | Population Pyknosed Nuclei (%) [4]: 31% | Population Tubulin-Different-Phenotype (%) [4]: 49% | Total Cell Count [4]: 307 | Population Apoptotic (%) [5]: 41% | Population Fragmented Nuclei (%) [5]: 10% | Population Healthy Nuclei (%) [5]: 47% | Population Hoechst High Intensity Objects (%) [5]: 13% | Population Membrane Permeable-Phenotype (%) [5]: 4% | Population Mitochondria Different-Phenotype (%) [5]: 55% | Population Mitotic Cells (%) [5]: 58% | Population Normal (%) [5]: 86% | Population Pyknosed Nuclei (%) [5]: 41% | Population Tubulin-Different-Phenotype (%) [5]: 41% | Total Cell Count [5]: 392 | Population Apoptotic (%) [6]: 22% | Population Fragmented Nuclei (%) [6]: 8% | Population Healthy Nuclei (%) [6]: 55% | Population Hoechst High Intensity Objects (%) [6]: 1% | Population Membrane Permeable-Phenotype (%) [6]: 23% | Population Mitochondria Different-Phenotype (%) [6]: 12% | Population Mitotic Cells (%) [6]: 77% | Population Normal (%) [6]: 98% | Population Pyknosed Nuclei (%) [6]: 36% | Population Tubulin-Different-Phenotype (%) [6]: 29% | Total Cell Count [6]: 239 | Population Apoptotic (%) [7]: 55% | Population Fragmented Nuclei (%) [7]: 13% | Population Healthy Nuclei (%) [7]: 55% | Population Hoechst High Intensity Objects (%) [7]: 10% | Population Membrane Permeable-Phenotype (%) [7]: 7% | Population Mitochondria Different-Phenotype (%) [7]: 68% | Population Mitotic Cells (%) [7]: 45% | Population Normal (%) [7]: 89% | Population Pyknosed Nuclei (%) [7]: 30% | Population Tubulin-Different-Phenotype (%) [7]: 55% | Total Cell Count [7]: 362 | Population Apoptotic (%) [8]: 17% | Population Fragmented Nuclei (%) [8]: 11% | Population Healthy Nuclei (%) [8]: 52% | Population Hoechst High Intensity Objects (%) [8]: 3% | Population Membrane Permeable-Phenotype (%) [8]: 9% | Population Mitochondria Different-Phenotype (%) [8]: 31% | Population Mitotic Cells (%) [8]: 82% | Population Normal (%) [8]: 96% | Population Pyknosed Nuclei (%) [8]: 36% | Population Tubulin-Different-Phenotype (%) [8]: 47% | Total Cell Count [8]: 283 | Population Apoptotic (%) [9]: 34% | Population Fragmented Nuclei (%) [9]: 18% | Population Healthy Nuclei (%) [9]: 46% | Population Hoechst High Intensity Objects (%) [9]: 12% | Population Membrane Permeable-Phenotype (%) [9]: 2% | Population Mitochondria Different-Phenotype (%) [9]: 26% | Population Mitotic Cells (%) [9]: 65% | Population Normal (%) [9]: 87% | Population Pyknosed Nuclei (%) [9]: 35% | Population Tubulin-Different-Phenotype (%) [9]: 28% | Total Cell Count [9]: 465 | Population Apoptotic (%) [10]: 13% | Population Fragmented Nuclei (%) [10]: 8% | Population Healthy Nuclei (%) [10]: 78% | Population Hoechst High Intensity Objects (%) [10]: 3% | Population Membrane Permeable-Phenotype (%) [10]: 11% | Population Mitochondria Different-Phenotype (%) [10]: 3% | Population Mitotic Cells (%) [10]: 86% | Population Normal (%) [10]: 96% | Population Pyknosed Nuclei (%) [10]: 12% | Total Cell Count [10]: 466 | Population Apoptotic (%) [11]: 36% | Population Fragmented Nuclei (%) [11]: 13% | Population Healthy Nuclei (%) [11]: 66% | Population Hoechst High Intensity Objects (%) [11]: 8% | Population Membrane Permeable-Phenotype (%) [11]: 2% | Population Mitochondria Different-Phenotype (%) [11]: 27% | Population Mitotic Cells (%) [11]: 63% | Population Normal (%) [11]: 91% | Population Pyknosed Nuclei (%) [11]: 20% | Population Tubulin-Different-Phenotype (%) [11]: 38% | Total Cell Count [11]: 453 | Population Apoptotic (%) [12]: 12% | Population Fragmented Nuclei (%) [12]: 4% | Population Healthy Nuclei (%) [12]: 73% | Population Hoechst High Intensity Objects (%) [12]: 2% | Population Membrane Permeable-Phenotype (%) [12]: 6% | Population Mitochondria Different-Phenotype (%) [12]: 20% | Population Mitotic Cells (%) [12]: 87% | Population Normal (%) [12]: 97% | Population Pyknosed Nuclei (%) [12]: 22% | Population Tubulin-Different-Phenotype (%) [12]: 45% | Total Cell Count [12]: 374
